The results in this text go back to ChEMBL document CHEMBL1132647, “Synthesis, calcium mobilizing, and physicochemical properties of D-chiro-inositol 1,3,4,6-tetrakisphosphate, a novel and potent ligand at the D-myo-inositol 1,4,5-trisphosphate receptor” (J Med Chem, 1999).

“And” between values parts separate entries of the source, which are not always exact repeats. Equal values may be shown once.

One experiment deals with SH-SY5Y. Kind of experiment: Steady-State [Ca2+] Release from Saponin-Permeabilized SH-SY5Y cell line. The format is functional, cell-based, Homo sapiens.
A further experiment deals with RBL-1. Kind of experiment: Steady-State [Ca2+] Release from Saponin-Permeabilized RBL Cell Lines. The format is functional, cell-based, Rattus norvegicus.
The test system of a further experiment is Lvec. In words: Steady-State [Ca2+] Release from Saponin-Permeabilized Lvec Cell Lines. The format is functional, cell-based. Summed up:
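⁴⁵Ca²⁺ release end point assay at 22 °C in saponin-permeabilized L15 cells (mouse L fibroblasts overexpressing type 1 InsP₃R about 8-fold) or Lvec vector-control cells. Stores were loaded with ⁴⁵Ca²⁺ in ATP-dependent fashion to steady state (about 15 min). Buffer was 120 mM KCl, 2 mM KH₂PO₄, 5 mM succinate, 20 mM Hepes, 2 mM ATP and 2.4 mM MgCl₂, at pH 7.2, with free Ca²⁺ set to 80–150 nM with EGTA. Retained ⁴⁵Ca²⁺ was counted by scintillation. 100% was the release by 10 µM Ins(1,4,5)P₃. EC50 and Hill slope came from curve fitting. At least four experiments in duplicate, mean ± SEM.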

Another experiment relates to L15. Kind of experiment: Steady-State [Ca2+] Release from Saponin-Permeabilized L15 Cell Lines.
The target of experiment [1] is Inositol 1,4,5-trisphosphate receptor (Homo sapiens, UniProt Q14571+Q14573+Q14643). Kind of experiment: The compound was tested for inhibitory activity against Inositol 1,4,5-trisphosphate receptor in L15 cell line. The format is cell-based. In short, it runs like this: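 Incubation was 30 min at 4 °C with EGTA. Bound and free ligand were separated by vacuum filtration through glass fiber filters and counted by scintillation. IC50 and Hill slope came from computer curve fitting. At least three experiments in duplicate, mean ± SEM.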

Experiment [2] is described as follows: Hill slope by computer-assisted curve fitting.
Experiment [3] can be described thus: Hill slope by computer-assisted curve fitting.

For the compound `O=P(O)(O)O[C@@H]1[C@H](O)[C@H](O)[C@@H](OP(=O)(O)O)[C@H](OP(=O)(O)O)[C@H]1O` (stereo in doubt) [INS(1,4,5)P3], the EC50 – broadly, the concentration that produces a half-maximal response – with SH-SY5Y was 171 nM; in the experiment on RBL-1 it was 4200 nM.

Take `O=P(O)(O)O[C@@H]1[C@H](O)[C@H](O)[C@@H](OP(=O)(O)O)[C@H](OP(=O)(O)O)[C@H]1O` (stereo in doubt; 1) [INS(1,4,5)P3]: the EC50 in the experiment on SH-SY5Y was 51.6 nM; in the experiment with Lvec, 247 nM; in the experiment on L15, 123 nM; in the experiment on RBL-1, 170 nM.

Take `O=P(O)(O)OC1C(O)C(OP(=O)(O)O)C(OP(=O)(O)O)C(O)C1OP(=O)(O)O` (stereo unspecified): the IC50 (usually the concentration that inhibits the measured activity by half) in experiment [1] turned out to be 172 nM.

As for `O=P(O)(O)O[C@@H]1[C@H](O)[C@H](O)[C@@H](OP(=O)(O)O)[C@H](OP(=O)(O)O)[C@H]1O` (stereo in doubt; 1), the Hill coefficient – broadly, a measure of the steepness of the concentration-response curve – is 1 in experiment [2]; 0.96 and 1.17 in experiment [3].

Take `O=P(O)(O)O[C@@H]1[C@H](O)[C@H](O)[C@@H](OP(=O)(O)O)[C@H](OP(=O)(O)O)[C@H]1O` (stereo in doubt; 5) [INS(1,4,5)P3]: the EC50 in the experiment with L15 is 740 nM; with RBL-1 it was 4300 nM.
